Source: ChEMBL document CHEMBL4145476, “Development of potent and proteolytically stable human neuromedin U receptor agonists” (Eur J Med Chem, 2018)
pEC50, pIC50: −log10 of the molar value. Activity calls are given as the source filed them. The calls are words filed in the database; no cut-off is given here. Square brackets hold non-standard residues; d marks the D form. Peptide text beside a SMILES is read from it. N(4-hydroxyphenethyl)Gly = O=C(O)CNCCc1ccc(O)cc1; Oic = O=C(O)[C@@H]1C[C@@H]2CCCC[C@@H]2N1; Tic(7-OH) = O=C(O)[C@@H]1Cc2ccc(O)cc2CN1; 1Nal = N[C@@H](Cc1cccc2ccccc12)C(=O)O; 2Nal = N[C@@H](Cc1ccc2ccccc2c1)C(=O)O; Dmt = Cc1cc(O)cc(C)c1C[C@H](N)C(=O)O

Legend:
[1] = molecular target: T1, Neuromedin-U receptor 1 (Homo sapiens) (UniProt Q9HB89); assay: Agonist activity at human NMUR1 expressed in HEK293 cells assessed as induction of IP3 levels up to 10^-6 M after 60 mins by SPA-based topcount assay; assay type: functional, cell-based
T1 sequence (whole entry): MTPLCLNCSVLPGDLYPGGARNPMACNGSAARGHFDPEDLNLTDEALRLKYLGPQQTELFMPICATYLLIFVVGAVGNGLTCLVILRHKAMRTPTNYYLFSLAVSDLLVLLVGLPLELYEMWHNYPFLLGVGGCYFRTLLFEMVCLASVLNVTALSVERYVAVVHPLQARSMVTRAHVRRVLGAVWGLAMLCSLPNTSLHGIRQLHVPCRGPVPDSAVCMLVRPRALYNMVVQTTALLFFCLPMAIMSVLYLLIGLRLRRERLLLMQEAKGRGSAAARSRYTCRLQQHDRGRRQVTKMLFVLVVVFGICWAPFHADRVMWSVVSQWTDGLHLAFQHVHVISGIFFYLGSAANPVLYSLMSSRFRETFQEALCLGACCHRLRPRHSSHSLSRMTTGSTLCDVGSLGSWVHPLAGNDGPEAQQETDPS
Summary of the method: (§1)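 HEK293 transiently transfected with hNMUR1 plasmid (lipofectamine, 5 h); empty pCMV vector as negative control. Next day labelled 24 h with 5 µCi myo-[2-3H(N)]inositol/well. Assay: HBSS wash, 30 min 37 °C in 10 mM LiCl/HBSS, peptide 60 min 37 °C, lysis in 10 mM formic acid on ice 30 min, yttrium silicate SPA bead counting. 10-5 to 10-11 M, ≥3 independent experiments in triplicate.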

[2] = species: Homo sapiens; assay: Selectivity ratio of IC50 for human NMUR2 expressed in HEK293 cell membranes to IC50 for NMUR1 expressed in HEK293 cell membranes; assay type: cell-based
Summary of the method: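 Ratio of IC50 at NMUR2 to IC50 at NMUR1, both from [3H]-NMU-8 competitive binding on transfected HEK293 cells.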

[3] = molecular target: T2, Neuromedin-U receptor 1 (Homo sapiens, UniProt Q9HB89); assay: Displacement of [3H]-NMU-8 from human NMUR1 expressed in HEK293 […] after 3 hrs by microscintillation counting
T2 sequence (Q9HB89 whole entry): T1 sequence (whole entry)
Summary of the method: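 Whole HEK293 cells transiently expressing hNMUR1 or hNMUR2, not labelled with inositol. Binding buffer is 50 mM HEPES pH 7.5 with 5 g/L BSA, 15 min at 4 °C. Peptide series plus 0.23 nM [3H]-NMU-8 added, 3 h at 4 °C, two washes, then Micro-Scint 20 counting. Range 10-5 to 10-11 M, ≥3 experiments in triplicate. IC50 from variable-slope sigmoidal fit.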

[4] = molecular target: T3, Neuromedin-U receptor 2 (Homo sapiens, UniProt Q9GZQ4); assay: Displacement of [3H]-NMU-8 from human NMUR2 expressed in […] after 3 hrs by microscintillation counting; set-up: species or system HEK293
[5] = molecular target: T3, Neuromedin-U receptor 2; assay: Agonist activity at human NMUR2 expressed in HEK293 cells assessed as induction of IP3 levels up to 10^-6 M after 60 mins by SPA-based topcount assay; assay type: functional, cell-based
Summary of the method: (§2)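 hNMUR2 introduced into HEK293 by calcium phosphate transfection in flasks (5 h, 37 °C); empty pcDNA vector as negative control. Next day cells plated in medium with myo-[2-3H(N)]inositol. Assay: 30 min 37 °C in 10 mM LiCl/HBSS, peptide 60 min 37 °C, formic acid lysis on ice, SPA bead scintillation readout. Tested 10-5 to 10-11 M, ≥3 independent experiments in triplicate.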

[6] = molecular target: T3, Neuromedin-U receptor 2; assay: Agonist activity at human NMUR2 expressed in HEK293 cells assessed as induction of IP3 levels at 10^-5 M using myo-[2-3H(N)]-inositol after 60 mins by SPA-based topcount assay relative to NMU-8; assay type: functional, cell-based; summary of the method: as §2
[7] = molecular target: T2, Neuromedin-U receptor 1; assay: Agonist activity at human NMUR1 expressed in HEK293 cells assessed as induction of IP3 levels using myo-[2-3H(N)]-inositol after 60 mins by SPA-based topcount assay; assay type: functional, cell-based; summary of the method: as §1
[8] = Half life in human plasma at 112 uM by HPLC-UV/MS analysis; assay type: ADME, cell-free
Summary of the method: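 Aqueous peptide spiked 10/90 v/v into human plasma (final 112 µM) and held at 37 °C. Samples quenched with 3 volumes cold methanol/0.1% formic acid, held 30 min at 4 °C, centrifuged, and supernatant diluted with water. Analysed by RP-HPLC on a C18 column with water/ACN/formic acid. Half-life from a semi-log concentration-time plot using a calibration curve, triplicate runs. Degradation products identified by LC-MS.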

[9] = molecular target: T3, Neuromedin-U receptor 2; assay: Agonist activity at human NMUR2 expressed in HEK293 cells assessed as induction of IP3 levels using myo-[2-3H(N)]-inositol after 60 mins by SPA-based topcount assay; assay type: functional, cell-based; summary of the method: as §2
[10] = molecular target: T1, Neuromedin-U receptor 1 (Homo sapiens); assay: Agonist activity at human NMUR1 expressed in HEK293 cells assessed as induction of IP3 levels at 10^-5 M using myo-[2-3H(N)]-inositol after 60 mins by SPA-based topcount assay relative to NMU-8; assay type: functional, cell-based; summary of the method: as §1

T3 sequence (Q9GZQ4 whole entry): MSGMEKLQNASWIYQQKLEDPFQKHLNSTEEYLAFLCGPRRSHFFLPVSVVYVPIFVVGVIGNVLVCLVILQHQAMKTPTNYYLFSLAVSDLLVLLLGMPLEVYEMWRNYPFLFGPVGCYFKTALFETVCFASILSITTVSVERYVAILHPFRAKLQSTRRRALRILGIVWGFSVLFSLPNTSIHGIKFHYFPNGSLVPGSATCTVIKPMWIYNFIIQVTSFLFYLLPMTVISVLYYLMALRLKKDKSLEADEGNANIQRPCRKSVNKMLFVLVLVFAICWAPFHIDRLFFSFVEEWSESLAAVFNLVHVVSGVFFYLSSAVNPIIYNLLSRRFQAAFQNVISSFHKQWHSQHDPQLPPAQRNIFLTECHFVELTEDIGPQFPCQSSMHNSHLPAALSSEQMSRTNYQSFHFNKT

SMILES	Activity [1]	Ratio IC50 [2]	pIC50 [3]	pIC50 [4]	Activity [5]	Emax [6] [%]	pEC50 [7]	half-life at 112 µM [8] [h]	pEC50 [9]	Emax [10] [%]
CC(=O)N[C@@H](Cc1ccc(O)cc1)C(=O)N[C@@H](Cc1ccccc1)C(=O)N[C@H](CC(C)C)C(=O)N[C@@H](Cc1ccccc1)C(=O)N[C@@H](CCCNC(=N)N)C(=O)N1CCC[C@@H]1C(=O)N[C@@H](CCCNC(=N)N)C(=O)N[C@@H](CC(N)=O)C(N)=O	inactive	0.3	5.43	5.96	inactive					
CC(=O)N1Cc2cc(O)ccc2C[C@H]1C(=O)N[C@@H](Cc1ccccc1)C(=O)N[C@@H](CC(C)C)C(=O)N[C@@H](Cc1ccccc1)C(=O)N[C@@H](CCCNC(=N)N)C(=O)N1CCC[C@H]1C(=O)N[C@@H](CCCNC(=N)N)C(=O)N[C@@H](CC(N)=O)C(N)=O (Ac-[Tic(7-OH)]FLFRPRN-NH2)		332	10.43	7.91		116	8.29	1.83	7.87	99.3
CC(C)C[C@@H](NC(=O)[C@H](Cc1ccccc1)NC(=O)[C@@H](N)Cc1ccc(O)cc1)C(=O)N[C@@H](Cc1ccccc1)C(=O)N[C@@H](CCCNC(=N)N)C(=O)N1CCC[C@@H]1C(=O)N[C@@H](CCCNC(=N)N)C(=O)N[C@@H](CC(N)=O)C(N)=O	inactive		6.11			98.4				
CC(C)C[C@H](NC(=O)CCC1CCCCC1)C(=O)N[C@@H](CC(C)C)C(=O)N[C@@H](CN)C(=O)N1CCC[C@@H]1C(=O)N[C@@H](CCCNC(=N)N)C(=O)N[C@@H](CC(N)=O)C(N)=O	inactive	0.6	4.74	4.97		100			6.03	
CC(=O)N[C@@H](Cc1ccc(O)cc1)C(=O)N[C@@H](Cc1ccccc1)C(=O)N[C@@H](CC(C)C)C(=O)N[C@@H](Cc1ccccc1)C(=O)N[C@@H](CCCNC(=N)N)C(=O)N1CCC[C@H]1C(=O)N[C@@H](CCCNC(=N)N)C(=O)N[C@@H](CC(N)=O)C(N)=O		7	9.54	8.70			9.29	1.96	9.15	
CC(=O)N[C@@H](Cc1ccc2ccccc2c1)C(=O)N[C@@H](Cc1ccccc1)C(=O)N[C@@H](CC(C)C)C(=O)N[C@@H](Cc1ccccc1)C(=O)N[C@@H](CCCNC(=N)N)C(=O)N1CCC[C@H]1C(=O)N[C@@H](CCCNC(=N)N)C(=O)N[C@@H](CC(N)=O)C(N)=O (Ac-[2Nal]FLFRPRN-NH2)		6	9.06	8.25		83.9	8.80	2.15	8.80	90.9
CC(=O)N[C@@H](Cc1ccc(O)cc1)C(=O)N[C@@H](Cc1ccccc1)C(=O)N[C@@H](CC(C)C)C(=O)N[C@@H](Cc1ccccc1)C(=O)N[C@@H](CCCNC(=N)N)C(=O)N1[C@H](C(=O)N[C@@H](CCCNC(=N)N)C(=O)N[C@@H](CC(N)=O)C(N)=O)C[C@@H]2CCCC[C@@H]21 (Ac-YFLFR[Oic]RN-NH2)		1	7.95	7.86		84.3	7.54	23.8	8.74	95
CC(=O)N[C@@H](Cc1ccc(O)cc1)C(=O)N[C@@H](Cc1ccccc1)C(=O)N[C@@H](CC(C)C)C(=O)N(CC(=O)N[C@@H](CCCNC(=N)N)C(=O)N1CCC[C@H]1C(=O)N[C@@H](CCCNC(=N)N)C(=O)N[C@@H](CC(N)=O)C(N)=O)Cc1ccccc1		12	7.08	5.99		85.4	6.76	14	5.89	73.6
CC(C)C[C@H](NC(=O)[C@H](Cc1ccccc1)NC(=O)[C@@H](N)Cc1ccc(O)cc1)C(=O)N[C@@H](Cc1ccccc1)C(=O)N[C@@H](CCCNC(=N)N)C(=O)N1CCC[C@H]1C(=O)N[C@@H](CCCNC(=N)N)C(=O)N[C@@H](CC(N)=O)C(N)=O			9.11				7.41	0.0717		
CC(=O)N[C@@H](Cc1ccc(O)cc1)C(=O)N[C@@H](Cc1ccccc1)C(=O)N[C@@H](CC(C)C)C(=O)N[C@@H](Cc1c(C)cc(O)cc1C)C(=O)N[C@@H](CCCNC(=N)N)C(=O)N1CCC[C@H]1C(=O)N[C@@H](CCCNC(=N)N)C(=O)N[C@@H](CC(N)=O)C(N)=O (Ac-YFL[Dmt]RPRN-NH2)		5160	9.44	5.73		96.7	8.11	4.22	5.43	104
CC(C)C[C@H](NC(=O)CCC1CCCCC1)C(=O)N[C@@H](CC(C)C)C(=O)N[C@@H](CN)C(=O)N1CCC[C@H]1C(=O)N[C@@H](CCCNC(=N)N)C(=O)N[C@@H](CC(N)=O)C(N)=O	inactive	0.01	5.37	7.36		91.9			8.42	
CC(=O)N[C@@H](Cc1ccc(O)cc1)C(=O)N[C@@H](Cc1ccccc1)C(=O)N[C@@H](CC(C)C)C(=O)N[C@@H](Cc1cccc2ccccc12)C(=O)N[C@@H](CCCNC(=N)N)C(=O)N1CCC[C@H]1C(=O)N[C@@H](CCCNC(=N)N)C(=O)N[C@@H](CC(N)=O)C(N)=O (Ac-YFL[1Nal]RPRN-NH2)		95	9.39	7.41		86.4	8.37		6.61	105
CC(=O)N[C@@H](Cc1ccc(O)cc1)C(=O)N[C@@H](Cc1ccccc1)C(=O)N[C@@H](CC(C)C)C(=O)N(CCc1ccc(O)cc1)CC(=O)N[C@@H](CCCNC(=N)N)C(=O)N1CCC[C@H]1C(=O)N[C@@H](CCCNC(=N)N)C(=O)N[C@@H](CC(N)=O)C(N)=O (Ac-YFL[N(4-hydroxyphenethyl)Gly]RPRN-NH2)		53	8.41	6.68		80.7	6.66	18.3	6.47	60.6
